The test system of assay [1] is P388. The experiment in a line: Cytotoxic concentration against murine leukemia P388 cells. It is filed as functional, cell-based, Mus musculus.
Assay [2] deals with T1, DNA topoisomerase 1 (Homo sapiens, UniProt P11387).
T1 sequence (P11387 whole entry): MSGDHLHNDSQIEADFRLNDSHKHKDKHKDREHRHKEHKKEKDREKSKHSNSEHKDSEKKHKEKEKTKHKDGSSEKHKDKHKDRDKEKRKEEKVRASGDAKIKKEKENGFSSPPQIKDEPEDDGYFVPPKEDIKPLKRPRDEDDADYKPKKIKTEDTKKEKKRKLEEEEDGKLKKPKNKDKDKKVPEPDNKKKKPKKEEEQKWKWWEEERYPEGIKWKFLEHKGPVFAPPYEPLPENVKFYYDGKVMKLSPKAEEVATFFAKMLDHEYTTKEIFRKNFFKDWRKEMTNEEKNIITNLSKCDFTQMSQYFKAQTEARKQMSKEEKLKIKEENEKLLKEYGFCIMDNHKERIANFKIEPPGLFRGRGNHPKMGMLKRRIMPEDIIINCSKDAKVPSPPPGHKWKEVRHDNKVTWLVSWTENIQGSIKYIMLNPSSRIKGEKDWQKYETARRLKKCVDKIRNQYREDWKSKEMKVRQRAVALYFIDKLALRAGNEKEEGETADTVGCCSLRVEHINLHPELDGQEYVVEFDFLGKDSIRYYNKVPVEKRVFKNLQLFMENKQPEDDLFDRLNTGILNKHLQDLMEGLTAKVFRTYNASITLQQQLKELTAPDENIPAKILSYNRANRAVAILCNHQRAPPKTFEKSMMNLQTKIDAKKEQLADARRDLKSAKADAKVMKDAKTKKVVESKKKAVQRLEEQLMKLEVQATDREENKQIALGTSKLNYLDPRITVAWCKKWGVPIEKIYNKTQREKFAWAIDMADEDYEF
Kind of assay: Topoisomerase I activity for single-strand breaks in the DNA substrate. The gist of the method: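 Topo I-mediated DNA cleavage assay using covalently closed, supercoiled phage PM2 DNA as substrate; read-out is induction of single-strand breaks.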

Assay [3] has as its system P388. Kind of assay: Ratio of IC50 of P388 cells to that of CPT45 cells. It is filed as functional, Mus musculus.
The subject of assay [4] is HT-29. The experiment in a line: Antitumor activity against HT-29 human colon carcinoma xenograft model; Activity expressed as no. of cures by total (8). It is filed as functional. (In general: A xenograft is tissue or cells of one species grown in another, often human tumour cells in immunodeficient mice.)
For assay [5], the system named is HT-29. Kind of assay: Optimal dose required for antitumor activity against HT-29 human colon carcinoma xenograft model when administered once a day iv dosing every other day for five doses (q2dx5,iv). It is filed as functional.
The test system of assay [6] is HT-29. Kind of assay: In vivo antitumor activity against HT-29 human colon carcinoma xenograft model when administered iv, (1:1:8 cremophor: ethanol: water vehicle) expressed as optimal effect in LCK. It is filed as functional.
Assay [7] concerns HT-29. The experiment in a line: Optimal dose required for antitumor activity against HT-29 human colon carcinoma xenograft model when administered once a day iv dosing every other day for five doses (q2dx5,iv); MTD=30 mg.kg/inj. It is filed as functional.
In assay [8] the test system is HT-29. The experiment in a line: Optimal dose required for antitumor activity against HT-29 human colon carcinoma xenograft model when administered twice a day iv dosing every other day for five doses (2q2dx5,iv). It is filed as functional.

By IC50 is commonly meant the concentration that inhibits the measured activity by half. Broadly, the EC50 is the concentration needed to bring the measured effect to its halfway point. Low values mean higher potency in that assay, high ones lower potency in that assay. The compound `O=C1NC(=O)c2c1c1c3cc(F)ccc3[nH]c1c1c2c2cc(F)ccc2n1C1OC(CO)C(F)(F)C(O)C1O` (centres undefined) registered an IC50 in assay [1] (Mus musculus, P388) of 0.003 µM. In assay [2], this compound came in with a concentration giving a half-maximal response (EC50) of 0.08 µM. For the same compound, the Ratio in assay [3] was 380.
The like results for `O=C1NC(=O)c2c1c1c3ccc(F)cc3[nH]c1c1c2c2ccc(F)cc2n1C1OC(CO)C(F)C(O)C1O` (centres undefined) were, in that order, 0.003 µM, 0.2 µM and 59.
As to `O=C1NC(=O)c2c1c1c3cc(F)c(F)cc3sc1c1c2c2cc(F)c(F)cc2n1C1OC(CO)C(F)(F)C(O)C1O` (centres undefined), the IC50 in assay [1] (Mus musculus, P388) was found to be 0.0004 µM. In assay [2], this compound showed an EC50 of 0.5 µM. Moreover, the Ratio in assay [3] turned out to be 580.
The like results for `O=C1NC(=O)c2c1c1c3cc(F)c(F)cc3sc1c1c2c2cc(F)c(F)cc2n1C1OC(CF)C(O)C(O)C1O` (centres undefined) were, in that order, 0.052 µM, 1.5 µM and 119.
For `O=C1NC(=O)c2c1c1c3cc(F)ccc3[nH]c1c1c2c2cc(F)ccc2n1C1OC(COF)C(F)C(O)C1O` (centres undefined), the No. of cures in assay [4] worked out at 0. Besides, half-maximal inhibition in assay [1] (Mus musculus, P388) (IC50) required 0.004 µM. The same compound gave an Optimal dose in assay [5] of 13 mg.kg/inj. The 50% effective concentration (EC50) in assay [2] amounted to 0.41 µM. The compound also gave an Activity in assay [6] of 1.6. Besides, in assay [3], the Ratio came to 450.
Take `O=C1NC(=O)c2c1c1c3cc(F)ccc3sc1c1c2c2cc(F)ccc2n1C1OC(CF)C(O)C(O)C1O` (centres undefined): inhibition in assay [1] (Mus musculus, P388) was half-maximal at 0.016 µM (IC50). In addition, it took 0.42 µM to reach a half-maximal effect in assay [2] (EC50). Further, in assay [3], the Ratio came to 110.
The corresponding values for `O=C1NC(=O)c2c1c1c3cc(F)ccc3[nH]c1c1c2c2cc(F)ccc2n1C1OC(CO)C(O)C(O)C1O` (centres undefined) are 0.018 µM, 0.24 µM and 183.
Regarding `O=C1NC(=O)c2c1c1c3cc(F)ccc3[nH]c1c1c2c2cc(F)ccc2n1C1OC(CO)C(F)C(O)C1O` (centres undefined), the No. of cures in assay [4] stood at 2. The compound further registered an IC50 in assay [1] (Mus musculus, P388) of 0.002 µM. The compound further showed a 50% effective concentration (EC50) in assay [2] of 0.11 µM. Moreover, the Optimal dose in assay [7] came to 20 mg.kg/inj. Also, in assay [6], the Activity is on record as 3.1. Besides, the Ratio in assay [3] is given as 380.
Take `NCC1OC(n2c3cc(F)c(F)cc3c3c4c(c5c6cc(F)c(F)cc6[nH]c5c32)C(=O)NC4=O)C(O)C(O)C1(F)F` (centres undefined): the IC50 in assay [1] (Mus musculus, P388) was determined as 0.06 µM. This compound returned a concentration giving a half-maximal response (EC50) in assay [2] of 0.05 µM. In assay [3], the Ratio was 16.
The like results for `O=C1NC(=O)c2c1c1c3cc(F)c(F)cc3[nH]c1c1c2c2cc(F)c(F)cc2n1C1OC(CO)C(F)C(O)C1O` (centres undefined) were, in that order, 0.004 µM, 0.75 µM and 500.
The compound `O=C1NC(=O)c2c1c1c3cc(F)c(F)cc3[nH]c1c1c2c2cc(F)c(F)cc2n1C1OC(CF)C(O)C(O)C1O` (centres undefined) gave an IC50 in assay [1] (Mus musculus, P388) of 0.034 µM. In addition, the EC50 in assay [2] was found to be 3 µM. For the same compound, the Ratio in assay [3] worked out at 52.
With `O=C1NC(=O)c2c1c1c3cc(F)c(F)cc3sc1c1c2c2cc(F)c(F)cc2n1C1OC(CO)C(F)C(O)C1O` (centres undefined), the No. of cures in assay [4] is reported as 2. For the same compound, the midpoint of inhibition in assay [1] (Mus musculus, P388), the IC50, lay at 0.003 µM. For the same compound, it took 0.04 µM to reach a half-maximal effect in assay [2] (EC50). Besides, the Optimal dose in assay [8] came to 11 mg.kg/inj. The compound further gave an Activity in assay [6] of over 2.3. In assay [3], the Ratio is over 1658.
As for `NCC1OC(n2c3ccc(F)cc3c3c4c(c5c6cc(F)ccc6[nH]c5c32)C(=O)NC4=O)C(O)C(O)C1F` (centres undefined), half-maximal inhibition in assay [1] (Mus musculus, P388) (IC50) required 0.014 µM. Besides, in assay [2], the half-maximal effective concentration (EC50) is 0.07 µM. For the same compound, in assay [3], the Ratio was determined as 37.
In assay [1] (p388), `O=C1NC(=O)c2c1c1c3cc(F)ccc3[nH]c1c1c2c2cc(F)ccc2n1C1OC(CF)C(O)C(O)C1O` (stereo in doubt; 6) had an IC50 of 0.05 µM. In assay [2], this compound displayed a concentration giving a half-maximal response (EC50) of 0.48 µM. For the same compound, the Ratio in assay [3] is 98.
The corresponding values for `O=C1NC(=O)c2c1c1c3cc(F)ccc3[nH]c1c1c2c2cc(F)ccc2n1C1OC(CF)C(O)C(O)C1O` (stereo in doubt; 10) are 0.012 µM, 4.4 µM and 110.

(Values after ChEMBL document CHEMBL1143557, “Discovery of a fluoroindolo[2,3-a]carbazole clinical candidate with broad spectrum antitumor activity in preclinical tumor models superior to the marketed oncology drug, CPT-11” (J Med Chem, 2005).)
